Results reported in ChEMBL document CHEMBL4229344 (Eur J Med Chem, 2018).
Activity calls are given as the source filed them. No cut-off for these calls is given here.

How the values were obtained:
[1] = target: Serine/threonine-protein kinase 3 (Homo sapiens) (UniProt Q13188); test: Binding affinity to wild-type human partial length MST2 (D17 to E318 residues) expressed in bacterial expression system assessed as residual binding level at 1 uM by Kinomescan method relative to control
[2] = target: MAP kinase-interacting serine/threonine-protein kinase 2 (Homo sapiens) (UniProt Q9HBH9); test: Binding affinity to wild-type human partial length MKNK2 (G63 to S388 residues) expressed in mammalian expression system assessed as residual binding level at 1 uM by Kinomescan method relative to control
Chain of MAP kinase-interacting serine/threonine-protein kinase 2 (Homo sapiens) (Q9HBH9 whole entry, looked up, the tested form may be a part): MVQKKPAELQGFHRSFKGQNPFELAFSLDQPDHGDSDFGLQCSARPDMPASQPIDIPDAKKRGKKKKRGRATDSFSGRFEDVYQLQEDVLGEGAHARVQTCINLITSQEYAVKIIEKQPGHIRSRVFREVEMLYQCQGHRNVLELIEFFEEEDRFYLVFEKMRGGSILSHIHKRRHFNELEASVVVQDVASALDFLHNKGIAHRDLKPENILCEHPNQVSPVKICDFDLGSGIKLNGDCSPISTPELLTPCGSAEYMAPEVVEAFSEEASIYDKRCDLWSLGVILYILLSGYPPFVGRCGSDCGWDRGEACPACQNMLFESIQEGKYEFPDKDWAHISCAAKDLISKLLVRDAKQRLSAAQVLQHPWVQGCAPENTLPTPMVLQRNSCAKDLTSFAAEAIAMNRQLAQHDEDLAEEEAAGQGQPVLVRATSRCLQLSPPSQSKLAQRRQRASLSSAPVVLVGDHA

[3] = tested on: Epidermal growth factor receptor (Homo sapiens), P00533 [L861Q]; test: Binding affinity to human partial length EGFR L861Q mutant (R669 to V1011 residues) expressed in bacterial expression system assessed as residual binding level at 1 uM by Kinomescan method relative to control
Procedure, shortened: (§1)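 Kinome-wide single-concentration binding screen (KINOMEscan) at 1 μM against a panel of 468 purified kinases and mutants. Read-out is relative binding of each kinase compared with control. Selectivity across the panel was summarised as an S(10) score.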

[4] = target: Casein kinase I isoform delta (Homo sapiens) (UniProt P48730); test: Binding affinity to wild-type human full length CSNK1D (M1 to K409 residues) expressed in bacterial expression system assessed as residual binding level at 1 uM by Kinomescan method relative to control
Chain of Casein kinase I isoform delta (Homo sapiens) (P48730 whole entry, looked up, the tested form may be a part, canonical isoform): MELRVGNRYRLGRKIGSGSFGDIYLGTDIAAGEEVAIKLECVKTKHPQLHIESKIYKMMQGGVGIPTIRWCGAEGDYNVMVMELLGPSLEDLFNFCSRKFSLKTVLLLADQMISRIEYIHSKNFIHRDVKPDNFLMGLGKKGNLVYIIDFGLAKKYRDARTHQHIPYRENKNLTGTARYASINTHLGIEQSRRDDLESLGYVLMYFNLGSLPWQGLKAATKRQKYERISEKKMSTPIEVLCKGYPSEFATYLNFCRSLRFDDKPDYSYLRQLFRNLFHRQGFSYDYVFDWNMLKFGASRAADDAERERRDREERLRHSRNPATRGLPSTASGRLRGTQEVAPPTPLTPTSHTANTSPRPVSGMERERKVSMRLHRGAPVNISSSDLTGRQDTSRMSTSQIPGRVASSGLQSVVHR
Procedure, shortened: (§2)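 Single-concentration (1 μM) competition-binding screen run by KINOMEscan against a panel of 468 purified kinases and mutants. The read-out is the relative binding activity of the test compound to each kinase.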

[5] = target: Tyrosine-protein kinase Fgr (Homo sapiens) (UniProt P09769); test: Binding affinity to wild-type human partial length FGR (L233 to T529 residues) expressed in bacterial expression system assessed as residual binding level at 1 uM by Kinomescan method relative to control
Chain of Tyrosine-protein kinase Fgr (Homo sapiens) (P09769 2-529 limits assumed): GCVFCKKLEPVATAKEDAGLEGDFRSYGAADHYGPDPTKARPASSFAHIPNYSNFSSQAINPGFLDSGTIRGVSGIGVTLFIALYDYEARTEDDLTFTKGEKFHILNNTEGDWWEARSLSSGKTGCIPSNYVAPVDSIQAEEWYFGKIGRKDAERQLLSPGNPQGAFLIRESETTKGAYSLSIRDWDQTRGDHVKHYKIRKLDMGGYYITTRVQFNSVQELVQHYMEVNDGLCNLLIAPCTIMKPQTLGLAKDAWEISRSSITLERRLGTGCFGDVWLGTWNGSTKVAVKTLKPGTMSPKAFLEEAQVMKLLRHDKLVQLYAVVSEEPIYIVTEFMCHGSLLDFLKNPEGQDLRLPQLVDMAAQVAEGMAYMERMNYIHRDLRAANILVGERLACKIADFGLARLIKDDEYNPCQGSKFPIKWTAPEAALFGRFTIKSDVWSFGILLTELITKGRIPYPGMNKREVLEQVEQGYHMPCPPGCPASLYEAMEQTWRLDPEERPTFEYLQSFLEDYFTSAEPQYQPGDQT
Procedure, shortened: (§3)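 Kinome-wide competition binding screen against a panel of 468 purified kinases/mutants, with the test compound at a single concentration of 1 μM. Read-out is the relative binding activity of each kinase in the presence of compound.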

[6] = target: Tyrosine-protein kinase JAK2 (Homo sapiens) (UniProt O60674); test: Binding affinity to wild-type human partial length JAK2 JH1 catalytic domain (A829 to G1132 residues) expressed in mammalian expression system assessed as residual binding level at 1 uM by Kinomescan method relative to control
Chain of Tyrosine-protein kinase JAK2 (Homo sapiens) (O60674 whole entry, the tested form may be a part): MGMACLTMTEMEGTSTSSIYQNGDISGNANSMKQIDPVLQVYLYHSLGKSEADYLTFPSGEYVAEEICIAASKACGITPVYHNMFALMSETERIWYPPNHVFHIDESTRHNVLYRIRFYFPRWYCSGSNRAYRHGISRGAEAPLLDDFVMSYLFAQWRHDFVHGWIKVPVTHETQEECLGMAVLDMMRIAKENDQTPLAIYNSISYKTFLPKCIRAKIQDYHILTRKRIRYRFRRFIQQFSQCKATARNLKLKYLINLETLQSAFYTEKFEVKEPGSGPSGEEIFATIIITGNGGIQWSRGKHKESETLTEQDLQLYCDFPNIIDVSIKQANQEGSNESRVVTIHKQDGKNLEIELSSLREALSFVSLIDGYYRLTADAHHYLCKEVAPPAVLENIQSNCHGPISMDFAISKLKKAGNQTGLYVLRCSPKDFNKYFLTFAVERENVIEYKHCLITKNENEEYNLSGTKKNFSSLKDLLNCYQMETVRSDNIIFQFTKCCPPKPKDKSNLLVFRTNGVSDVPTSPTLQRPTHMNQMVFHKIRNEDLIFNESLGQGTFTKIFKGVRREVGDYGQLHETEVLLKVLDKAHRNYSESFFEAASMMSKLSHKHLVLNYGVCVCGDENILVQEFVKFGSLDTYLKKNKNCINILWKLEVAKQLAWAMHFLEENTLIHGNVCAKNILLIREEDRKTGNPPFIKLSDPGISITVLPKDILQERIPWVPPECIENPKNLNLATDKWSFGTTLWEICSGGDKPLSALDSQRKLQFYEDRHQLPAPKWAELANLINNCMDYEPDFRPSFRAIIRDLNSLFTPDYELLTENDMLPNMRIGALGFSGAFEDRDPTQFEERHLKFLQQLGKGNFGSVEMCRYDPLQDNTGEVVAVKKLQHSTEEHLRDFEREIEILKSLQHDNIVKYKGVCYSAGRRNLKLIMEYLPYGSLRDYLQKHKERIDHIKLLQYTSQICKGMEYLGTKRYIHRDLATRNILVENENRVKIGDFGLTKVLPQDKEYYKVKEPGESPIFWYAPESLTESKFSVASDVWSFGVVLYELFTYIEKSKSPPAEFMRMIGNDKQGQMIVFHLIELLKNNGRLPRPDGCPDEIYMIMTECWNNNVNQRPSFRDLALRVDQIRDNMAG

[7] = target: Serine/threonine-protein kinase Chk1 (Homo sapiens) (UniProt O14757); test: Binding affinity to wild-type human partial length CHEK1 (M1 to G289 residues) expressed in bacterial expression system assessed as residual binding level at 1 uM by Kinomescan method relative to control
[8] = target: Tyrosine-protein kinase JAK3 (Homo sapiens) (UniProt P52333); test: Binding affinity to wild-type human partial length JAK3 JH1 catalytic domain (I781 to S1124 residues) expressed in mammalian expression system assessed as residual binding level at 1 uM by Kinomescan method relative to control
[9] = target: Cyclin-G-associated kinase (Homo sapiens) (UniProt O14976); test: Binding affinity to wild-type human partial length GAK (G13 to Y338 residues) expressed in bacterial expression system assessed as residual binding level at 1 uM by Kinomescan method relative to control; procedure, shortened: as §3
[10] = target: Fibroblast growth factor receptor 3 (Homo sapiens) (UniProt P22607); test: Binding affinity to wild-type human partial length FGFR3 (R442 to S771 residues) expressed in bacterial expression system assessed as residual binding level at 1 uM by Kinomescan method relative to control
[11] = target: Serine/threonine-protein kinase WNK4 (Homo sapiens) (UniProt Q96J92); test: Binding affinity to wild-type human partial length WNK4 (A31 to D461 residues) expressed in mammalian expression system assessed as residual binding level at 1 uM by Kinomescan method relative to control
[12] = tested on: Phosphatidylinositol 4,5-bisphosphate 3-kinase catalytic subunit alpha isoform (Homo sapiens), P42336 [E542K]; test: Binding affinity to human partial length PIK3CA E542K mutant (R108 to N1068 residues) expressed in mammalian expression system assessed as residual binding level at 1 uM by Kinomescan method relative to control; procedure, shortened: as §1
[13] = tested on: Tyrosine-protein kinase ABL1 (Homo sapiens), P00519 [M351T]; test: Binding affinity to human phosphorylated ABL1 M351T mutant (S229 to K512 residues) expressed in mammalian expression system assessed as residual binding level at 1 uM by Kinomescan method relative to control; procedure, shortened: as §2
[14] = target: Ribosomal protein S6 kinase alpha-5 (Homo sapiens) (UniProt O75582); test: Binding affinity to wild-type human partial length N-terminal RPS6KA5 kinase domain 1 expressed in bacterial expression system assessed as residual binding level at 1 uM by Kinomescan method relative to control
Chain of Ribosomal protein S6 kinase alpha-5 (Homo sapiens) (O75582 whole entry, looked up, the tested form may be a part): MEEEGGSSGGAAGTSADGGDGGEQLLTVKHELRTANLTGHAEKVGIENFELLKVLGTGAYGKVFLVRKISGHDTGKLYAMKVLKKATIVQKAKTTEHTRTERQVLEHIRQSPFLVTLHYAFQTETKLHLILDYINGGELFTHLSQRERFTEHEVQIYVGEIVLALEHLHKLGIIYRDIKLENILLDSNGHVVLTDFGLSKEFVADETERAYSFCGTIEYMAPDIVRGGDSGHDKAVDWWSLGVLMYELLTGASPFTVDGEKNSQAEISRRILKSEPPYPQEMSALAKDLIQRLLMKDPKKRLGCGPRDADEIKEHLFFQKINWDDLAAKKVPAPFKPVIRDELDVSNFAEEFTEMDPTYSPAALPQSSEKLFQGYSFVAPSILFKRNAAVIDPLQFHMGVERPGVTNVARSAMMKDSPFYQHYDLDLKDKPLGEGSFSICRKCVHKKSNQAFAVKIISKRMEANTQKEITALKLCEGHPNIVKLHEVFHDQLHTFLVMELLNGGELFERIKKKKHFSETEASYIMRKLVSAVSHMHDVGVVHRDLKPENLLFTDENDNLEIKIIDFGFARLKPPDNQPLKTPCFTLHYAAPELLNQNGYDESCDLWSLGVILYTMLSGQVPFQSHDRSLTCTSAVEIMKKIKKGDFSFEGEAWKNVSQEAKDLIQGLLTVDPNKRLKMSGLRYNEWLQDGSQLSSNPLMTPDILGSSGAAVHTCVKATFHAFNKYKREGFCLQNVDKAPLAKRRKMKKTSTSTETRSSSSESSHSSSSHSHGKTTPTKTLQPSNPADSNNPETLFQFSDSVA

[15] = tested on: Tyrosine-protein kinase ABL1 (Homo sapiens), P00519 [E255K]; test: Binding affinity to human phosphorylated ABL1 E255K mutant (S229 to K512 residues) expressed in mammalian expression system assessed as residual binding level at 1 uM by Kinomescan method relative to control; procedure, shortened: as §1
[16] = target: Serine/threonine-protein kinase tousled-like 1 (Homo sapiens) (UniProt Q9UKI8); test: Binding affinity to wild-type human partial length TLK1 (K447 to A754 residues) expressed in bacterial expression system assessed as residual binding level at 1 uM by Kinomescan method relative to control
[17] = Apparent clearance in Sprague-Dawley rat at 1 mg/kg, iv; assay type: ADME, organism-based; details: in vivo, read-out: CL(app) (converted)
[18] = target: Protein kinase C delta type (Homo sapiens) (UniProt Q05655); test: Binding affinity to wild-type human partial length PRKCD (Q328 to D676 residues) expressed in bacterial expression system assessed as residual binding level at 1 uM by Kinomescan method relative to control
Procedure, shortened: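 KINOMEscan competition binding against a panel of 468 purified kinases/mutants, compound tested at 1 μM; readout is relative binding activity versus control.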

[19] = target: Serine/threonine-protein kinase 17A (Homo sapiens) (UniProt Q9UEE5); test: Binding affinity to wild-type human partial length DRAK1 (R32 to E363 residues) expressed in bacterial expression system assessed as residual binding level at 1 uM by Kinomescan method relative to control
[20] = target: Phosphatidylinositol 3-kinase C2 domain-containing subunit gamma (Homo sapiens) (UniProt O75747); test: Binding affinity to wild-type human partial length PIK3C2G (M1 to I1446 residues) expressed in mammalian expression system assessed as residual binding level at 1 uM by Kinomescan method relative to control
[21] = Cmax in Sprague-Dawley rat at 1 mg/kg, iv; assay type: ADME, organism-based; design: dose 1 mg/kg, route intravenous; details: in vivo
Procedure, shortened: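 Male Sprague-Dawley rats, 6–8 weeks old and fasted overnight, dosed IV at 1 mg/kg or PO at 10 mg/kg. Formulation was 5% DMSO/40% PEG400/55% saline (1 mg/mL). Jugular blood collected on heparin from 1 min to 8 h (IV) or 5 min to 24 h (PO). Plasma separated by centrifugation at 2–8 °C and stored at −80 °C.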

[22] = target: Platelet-derived growth factor receptor alpha (Homo sapiens, UniProt P16234); test: Inhibition of PDGFRalpha autophosphorylation at Y754 residue in human EOL-1 cells up to 300 nM after 2 hrs by Western blot method; assay type: cell-based
Chain of Platelet-derived growth factor receptor alpha (P16234 whole entry): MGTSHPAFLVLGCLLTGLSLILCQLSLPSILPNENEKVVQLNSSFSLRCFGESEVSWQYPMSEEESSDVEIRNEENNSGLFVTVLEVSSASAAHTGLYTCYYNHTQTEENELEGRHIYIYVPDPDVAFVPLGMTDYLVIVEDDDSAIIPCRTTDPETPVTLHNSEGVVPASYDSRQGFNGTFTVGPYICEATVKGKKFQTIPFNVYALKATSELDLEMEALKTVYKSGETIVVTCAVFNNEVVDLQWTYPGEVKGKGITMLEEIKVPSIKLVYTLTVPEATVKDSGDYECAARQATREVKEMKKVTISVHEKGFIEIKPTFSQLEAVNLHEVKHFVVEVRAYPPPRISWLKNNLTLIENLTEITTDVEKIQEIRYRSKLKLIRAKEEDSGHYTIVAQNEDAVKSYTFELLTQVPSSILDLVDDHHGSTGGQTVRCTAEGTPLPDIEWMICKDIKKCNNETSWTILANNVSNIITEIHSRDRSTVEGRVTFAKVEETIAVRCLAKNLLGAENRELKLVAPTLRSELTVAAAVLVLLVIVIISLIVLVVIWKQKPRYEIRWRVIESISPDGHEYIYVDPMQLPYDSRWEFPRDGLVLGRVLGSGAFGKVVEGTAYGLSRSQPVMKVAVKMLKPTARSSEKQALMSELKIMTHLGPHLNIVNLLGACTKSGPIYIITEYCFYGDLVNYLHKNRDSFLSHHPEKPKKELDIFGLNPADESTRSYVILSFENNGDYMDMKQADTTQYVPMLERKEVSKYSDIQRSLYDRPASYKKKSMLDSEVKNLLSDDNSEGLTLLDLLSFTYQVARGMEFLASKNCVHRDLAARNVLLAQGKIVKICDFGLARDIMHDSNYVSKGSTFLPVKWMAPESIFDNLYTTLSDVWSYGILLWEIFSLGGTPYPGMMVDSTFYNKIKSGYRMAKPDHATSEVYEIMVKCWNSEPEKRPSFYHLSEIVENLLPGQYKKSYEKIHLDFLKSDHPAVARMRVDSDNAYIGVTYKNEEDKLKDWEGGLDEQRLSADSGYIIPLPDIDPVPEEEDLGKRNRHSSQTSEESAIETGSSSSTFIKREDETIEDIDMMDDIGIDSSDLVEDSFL

Chain of Serine/threonine-protein kinase 3 (Homo sapiens) (Q13188 whole entry, the tested form may be a part): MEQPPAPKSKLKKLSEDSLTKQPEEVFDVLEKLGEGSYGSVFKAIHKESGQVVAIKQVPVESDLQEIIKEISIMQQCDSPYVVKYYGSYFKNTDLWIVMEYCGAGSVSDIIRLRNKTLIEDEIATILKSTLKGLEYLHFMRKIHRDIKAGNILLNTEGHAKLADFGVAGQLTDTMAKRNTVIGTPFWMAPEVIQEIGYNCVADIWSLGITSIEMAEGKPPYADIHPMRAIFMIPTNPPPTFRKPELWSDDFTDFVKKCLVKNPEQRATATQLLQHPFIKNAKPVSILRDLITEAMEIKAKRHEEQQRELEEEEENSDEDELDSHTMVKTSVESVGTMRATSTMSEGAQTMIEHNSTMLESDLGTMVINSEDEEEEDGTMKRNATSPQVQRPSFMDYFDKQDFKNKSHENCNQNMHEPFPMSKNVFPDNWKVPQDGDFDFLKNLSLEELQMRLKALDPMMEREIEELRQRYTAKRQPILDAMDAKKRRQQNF

Which Activity [1] does the source give for `Cc1ccc(NC(=O)c2ccc(CN(CCN(C)C)C(=O)c3cccnc3)cc2)cc1Nc1nccc(-c2cccnc2)n1` here?
The Activity was 100%.

What about the Activity [2] of the same compound?
The Activity was 100%.

And the Activity [3]?
The Activity was 99%.

And the Activity [4]?
Its Activity is 95%.

And the Activity [5]?
The Activity was 91%.

And the Activity [6]?
The Activity was 95%.

What about the Activity [7] of the same compound?
The Activity was 100%.

What about the Activity [8] of the same compound?
The Activity was 100%.

And the Activity [9]?
Its Activity is 82%.

What about the Activity [10] of the same compound?
The Activity was 100%.

And the Activity [11]?
Its Activity is 100%.

And the Activity [12]?
The Activity was 83%.

What about the Activity [13] of the same compound?
The Activity was 77%.

What about the Activity [14] of the same compound?
Its Activity is 86%.

What about the Activity [15] of the same compound?
Its Activity is 80%.

And the Activity [16]?
The Activity was 100%.

And the clearance [17]?
Its clearance is 32.7 mL/min/kg.

What about the Activity [18] of the same compound?
The Activity was 87%.

And the Activity [19]?
The Activity was 77%.

And the Activity [20]?
The Activity was 100%.

And the Cmax [21]?
The Cmax was 4590 ng/mL.

And the inhibition [22]?
The inhibition was “inactive”.
